The text below walks through data of ChEMBL document CHEMBL2346497, “Synthesis of novel cognition enhancers with pyrazolo[5,1-c][1,2,4]benzotriazine core acting at γ-aminobutyric acid type A (GABA(A)) receptor” (Bioorg Med Chem, 2013).

In general, Ki refers to a measure of affinity in units of concentration, obtained from inhibition or displacement. A word on the inhibition: it is the change of the read-out against control, counted positive when it falls.

A short description of series [1]: Displacement of [3H]Ro15-1788 from GABA-A receptor benzodiazepine binding site in bovine cerebral cortex membranes after 1 hr. The class given is cell membranes, Bos taurus, Membrane. (Loss of bound radioactivity is the signal in a displacement assay; it reports binding, not function.)
Series [2] addresses T1, Gamma-aminobutyric acid receptor subunit alpha-5 (Homo sapiens, UniProt P18507+P31644+P47870).
T1 sequence (P31644 whole entry): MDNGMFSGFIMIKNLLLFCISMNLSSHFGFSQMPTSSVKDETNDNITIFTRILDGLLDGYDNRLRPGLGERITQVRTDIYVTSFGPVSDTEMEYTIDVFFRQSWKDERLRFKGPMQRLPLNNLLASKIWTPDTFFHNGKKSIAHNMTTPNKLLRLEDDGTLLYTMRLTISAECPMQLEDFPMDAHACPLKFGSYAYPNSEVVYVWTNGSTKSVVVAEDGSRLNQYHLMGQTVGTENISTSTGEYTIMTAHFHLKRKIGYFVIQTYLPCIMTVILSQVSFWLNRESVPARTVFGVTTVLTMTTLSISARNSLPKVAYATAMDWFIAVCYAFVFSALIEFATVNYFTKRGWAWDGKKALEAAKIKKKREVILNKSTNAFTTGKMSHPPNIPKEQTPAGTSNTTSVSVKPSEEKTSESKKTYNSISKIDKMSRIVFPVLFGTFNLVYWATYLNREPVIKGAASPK
In words: Displacement of [3H]Ro15-1788 from recombinant GABA-A alpha5beta2gamma2 receptor benzodiazepine binding site (unknown origin) after 1 hr.

Series [3] has as its target GABA A receptor alpha-2/beta-2/gamma-2 (Homo sapiens) (UniProt P47870+P18507+P47869). In words: Displacement of [3H]Ro15-1788 from recombinant GABA-A alpha2beta2gamma2 receptor benzodiazepine binding site (unknown origin) at 10 uM after 1 hr relative to control. It counts as protein-complex assay. A digest of the protocol:
(§1)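 Membranes came from clonal mammalian cell lines expressing α1β2γ2, α2β2γ2 or α5β3γ2 receptors, grown in MEM/EBSS with 10% FCS at 37 °C. Membranes were resuspended in 10 mM potassium phosphate, pH 7.4, with 100 mM KCl. Assays used 1–2 nM [3H]Ro15-1788 and test compound from 10^-9 to 10^-5 M, at least six concentrations. Diazepam at 10^-5 M defined nonspecific binding. Incubation ran 1 h at 4 °C. Single-point % inhibition was measured at 10 µM, and Ki by curve fitting; n = 5, in duplicate.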

For series [4], the target named is T2, GABA-A receptor; alpha-1/beta-2/gamma-2 (Homo sapiens, UniProt P14867+P18507+P47870).
T2 sequence (P14867 whole entry): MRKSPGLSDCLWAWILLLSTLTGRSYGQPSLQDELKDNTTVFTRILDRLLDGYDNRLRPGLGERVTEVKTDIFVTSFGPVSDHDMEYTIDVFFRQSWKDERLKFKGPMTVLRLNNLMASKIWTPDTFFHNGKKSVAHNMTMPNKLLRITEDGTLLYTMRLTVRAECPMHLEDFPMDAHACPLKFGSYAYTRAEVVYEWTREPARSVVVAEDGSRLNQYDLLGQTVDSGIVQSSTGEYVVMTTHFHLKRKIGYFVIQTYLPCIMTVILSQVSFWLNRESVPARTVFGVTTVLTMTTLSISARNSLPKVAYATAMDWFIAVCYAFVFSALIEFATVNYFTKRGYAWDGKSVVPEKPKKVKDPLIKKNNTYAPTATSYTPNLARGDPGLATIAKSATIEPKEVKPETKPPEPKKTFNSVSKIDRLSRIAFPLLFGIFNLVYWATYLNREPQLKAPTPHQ
T2 sequence (P47870 whole entry): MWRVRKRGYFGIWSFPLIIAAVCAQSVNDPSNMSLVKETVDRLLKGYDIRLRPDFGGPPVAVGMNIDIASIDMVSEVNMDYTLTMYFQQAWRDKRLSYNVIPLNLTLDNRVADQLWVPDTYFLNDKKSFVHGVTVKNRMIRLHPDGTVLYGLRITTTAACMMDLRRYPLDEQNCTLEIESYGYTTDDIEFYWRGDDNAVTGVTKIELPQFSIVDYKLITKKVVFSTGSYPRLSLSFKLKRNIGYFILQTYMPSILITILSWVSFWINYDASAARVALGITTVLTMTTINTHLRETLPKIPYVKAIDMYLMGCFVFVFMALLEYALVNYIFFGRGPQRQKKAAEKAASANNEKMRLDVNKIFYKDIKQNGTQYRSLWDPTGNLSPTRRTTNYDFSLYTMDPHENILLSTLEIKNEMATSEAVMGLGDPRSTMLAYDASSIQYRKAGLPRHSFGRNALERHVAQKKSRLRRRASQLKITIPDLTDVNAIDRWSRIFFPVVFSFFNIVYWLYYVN
T2 sequence (P18507 whole entry): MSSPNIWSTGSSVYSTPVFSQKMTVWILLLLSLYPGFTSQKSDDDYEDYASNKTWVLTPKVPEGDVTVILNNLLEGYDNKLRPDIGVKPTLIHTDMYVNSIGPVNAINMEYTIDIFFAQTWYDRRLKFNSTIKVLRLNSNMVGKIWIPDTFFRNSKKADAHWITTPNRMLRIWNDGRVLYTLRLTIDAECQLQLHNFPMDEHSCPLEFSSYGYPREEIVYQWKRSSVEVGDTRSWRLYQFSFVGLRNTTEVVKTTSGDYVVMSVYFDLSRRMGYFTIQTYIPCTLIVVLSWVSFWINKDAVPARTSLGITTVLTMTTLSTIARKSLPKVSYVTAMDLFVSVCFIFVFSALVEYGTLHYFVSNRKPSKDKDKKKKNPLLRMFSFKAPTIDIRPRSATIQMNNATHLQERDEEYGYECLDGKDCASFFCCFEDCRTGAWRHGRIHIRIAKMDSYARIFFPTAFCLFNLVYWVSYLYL
In words: Displacement of [3H]Ro15-1788 from recombinant GABA-A alpha1beta2gamma2 receptor benzodiazepine binding site (unknown origin) after 1 hr. The class given is protein-complex assay. A digest of the protocol:
as §1

Series [5] concerns Mus musculus. In words: Anticonvulsant activity in CD1 albino mouse assessed as protection against pentylenetetrazole-induced convulsions at 1 mg/kg, po administered 30 mins prior to pentylenetetrazole challenge measured over 30 mins (reference value: 7.1%). It counts as functional.
For series [6], the system named is Mus musculus. In words: Neurotoxicity in CD1 albino mouse assessed as decrease in number of falls from rotating rod at 10 mg/kg, po by rota-rod test relative to control. The settings on record: in vivo, TDE = time-dependent effect. It counts as toxicity, organism-based. Set-up: dose 10 mg/kg, route oral. In outline: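 Motor coordination was tested on a rota-rod turning at 24 rpm in male CD-1 mice dosed po in 1% CMC. Falls within 30 s were counted at a pretest and at 15, 30, 45 and 60 min after dosing. Each value is the mean of five mice, compared with CMC-treated controls.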
A general note: Falling from the rotarod earlier than controls is read as motor impairment.

Series [7] deals with Mus musculus. The series is described as follows: Anxiolytic activity in CD1 albino mouse assessed as increase in time spent in illuminated side at 1 mg/kg, po administered 30 mins prior to testing measured for 5 mins by light-dark box test. The class given is functional, organism-based. Details: dose 1 mg/kg. A digest of the protocol: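 Light/dark box: two equal acrylic compartments, one lit by a 60 W lamp, joined by a floor-level opening. Male CD-1 mice were dosed po in 1% CMC 30 min before the test, then placed in the centre of the lit side facing away from the dark side. Over 5 min, transfers and time in the light side were recorded, n = 8 mice per group.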

The subject of series [8] is Rattus norvegicus. The series is described as follows: Procognitive effect in Harlan Wistar rat assessed as decrease in exploring time of unfamiliar rat during social investigatory behaviour at 0.3 to 10 mg/kg, po administered 30 mins prior to testing measured for 5 mins by social learning test relative to control. The class given is functional, organism-based.
Series [9] deals with Rattus norvegicus. The series is described as follows: Procognitive effect in Harlan Wistar rat assessed as exploring time of familiar rat during social investigatory behaviour at 10 mg/kg, po administered 30 mins prior to testing measured for 5 mins by social learning test (reference value: 27.6 secs). The class given is functional.
Series [10] concerns Rattus norvegicus. The series is described as follows: Procognitive effect in Harlan Wistar rat assessed as exploring time of familiar rat during social investigatory behaviour at 1 mg/kg, po administered 30 mins prior to testing measured for 5 mins by social learning test (reference value: 27.6 secs). The class given is functional.
Series [11] concerns Mus musculus. In words: Antiamnesic activity in CD1 albino mouse assessed as reversal of scopolamine-induced amnesia at 0.1 mg/kg, po administered 30 mins prior to scopolamine challenge measured after 24 hrs by passive avoidance test. The class given is functional, organism-based. Set-up: dose 0.1 mg/kg. A digest of the protocol:
(§2)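 Step-through passive avoidance in male CD-1 mice (22–24 g). Test drugs were given po, suspended in 1% carboxymethylcellulose at 10 ml/kg, 30 min before the training session. For the antiamnesic arm, scopolamine 1.5 mg/kg was injected immediately after punishment. Retention latency was compared with CMC-treated controls, n = 10–12 mice per group.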

The test system of series [12] is Rattus norvegicus. The series is described as follows: Procognitive effect in Harlan Wistar rat assessed as exploring time of familiar rat during social investigatory behaviour at 0.3 mg/kg, po administered 30 mins prior to testing measured for 5 mins by social learning test (reference value: 27.6 secs). The class given is functional.
For series [13], the system named is Mus musculus. In words: Cognitive enhancing effect in CD1 albino mouse assessed as increase in retention latency at 0.1 to 10 mg/kg, po administered 30 mins prior to testing measured after 24 hrs by passive avoidance test relative to control. The class given is functional, organism-based. In outline: as §2

The structures appear in SMILES notation. Active and inactive are the calls of the source. The calls are words filed in the database; no cut-off is given here.

For the compound `[O-][n+]1nc2c(I)cnn2c2cc(NCc3cccnc3)ccc21`, the Ki worked out at 0.33 nM in series [1], 24.9 nM in series [2] and 0.45 nM in series [4]. For the same compound, the inhibition in series [3] was determined as 37%. The Activity in series [5] is 0%; in series [6], “tde”. The outcome in series [7] and in [8] was inactive. The Time stood at 42.5 s in [9], 43.7 s in series [10] and 29.4 s in series [12]. Moreover, the outcome in series [11] and in [13] was Active.
